Test results published in ChEMBL document CHEMBL4673205, “Structure-Based Design of a Covalent Inhibitor of the SET Domain-Containing Protein 8 (SETD8) Lysine Methyltransferase” (J Med Chem, 2016).
The source made the active and inactive calls. No cut-off for these calls is given here.

Tests used:
[1] = target: T1, N-lysine methyltransferase KMT5A (Homo sapiens, UniProt Q9NQR1); assay: Inhibition of recombinant SETD8 catalytic domain (unknown origin) (232 to 393 residues) expressed in Escherichia coli assessed as reduction in incorporation of [3H]-labeled methyl group into biotinylated H4 (1 to 24) peptide measured after 1 hr using [3H-SAM] by scintillation proximity assay
T1 sequence (Q9NQR1 whole entry): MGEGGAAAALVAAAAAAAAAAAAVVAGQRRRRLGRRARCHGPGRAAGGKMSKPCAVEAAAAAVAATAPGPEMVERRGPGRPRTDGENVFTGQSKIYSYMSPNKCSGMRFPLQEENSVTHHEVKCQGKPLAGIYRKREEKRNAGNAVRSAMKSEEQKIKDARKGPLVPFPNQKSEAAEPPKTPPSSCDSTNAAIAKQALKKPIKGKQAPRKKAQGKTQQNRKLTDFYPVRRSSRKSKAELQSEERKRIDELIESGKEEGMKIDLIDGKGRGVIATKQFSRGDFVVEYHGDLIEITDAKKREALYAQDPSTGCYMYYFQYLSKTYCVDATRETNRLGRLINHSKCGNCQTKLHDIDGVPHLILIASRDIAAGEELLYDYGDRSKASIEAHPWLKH

[2] = target: T2, N-lysine methyltransferase KMT5A (Homo sapiens) (UniProt Q9NQR1); assay: Binding affinity to wild type SETD8 catalytic domain (unknown origin) (234 to 380 residues) expressed in Escherichia coli assessed as covalent adduct formation at 20 to 200 uM incubated for 3 hrs by LC-MSD-TOF analysis; conditions: dose 20-200 µM
T2 sequence (whole entry): T1 sequence (Q9NQR1 whole entry)

[3] = target: T2, N-lysine methyltransferase KMT5A (Homo sapiens); assay: Inhibition of SETD8 in human HeLa cells assessed as reduction in monomethylation of H4K20 up to 10 uM; type: cell-based; conditions: dose microM <=10
[4] = Efflux ratio of compound; type: ADME; conditions: not told
[5] = target: T2, N-lysine methyltransferase KMT5A (Homo sapiens); assay: (§1) Inhibition of wild type SETD8 catalytic domain (unknown origin) (234 to 380 residues) expressed in Escherichia coli assessed as compound-adduct dimer formation by measuring residual activity at 20 to 200 uM using varying levels of biotinylated H4 (1 to 24) peptide substrate measured after 1 hr in presence of [3H-SAM] by scintillation counting assay; conditions: dose 20-200 µM
Outline: (§2)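 The adduct was purified by gel filtration, giving monomer and dimer fractions that interconvert after a short time. Each fraction was tested in the enzymatic assay, and residual activity was expressed relative to wild-type SETD8.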

[6] = Permeability of compound; type: ADME; conditions: not told; read-out: permeability
[7] = species on record: Homo sapiens; assay: Binding affinity to human recombinant N-terminal His-tagged SETD8 C343S mutant (234 to 380 residues) expressed in Escherichia coli assessed as covalent adduct formation at 20 to 200 uM incubated for 3 hrs by LC-MSD-TOF analysis; conditions: dose 20-200 µM
[8] = target: Histone-lysine N-methyltransferase EZH2 (Homo sapiens) (UniProt Q15910); assay: Binding affinity to PRC2 (unknown origin) by mass-spectrometric analysis
[9] = target: T3, Histone-lysine N-methyltransferase SMYD3 (Homo sapiens) (UniProt Q9H7B4); assay: Binding affinity to SMYD3 (unknown origin) by mass-spectrometric analysis
T3 sequence (whole entry): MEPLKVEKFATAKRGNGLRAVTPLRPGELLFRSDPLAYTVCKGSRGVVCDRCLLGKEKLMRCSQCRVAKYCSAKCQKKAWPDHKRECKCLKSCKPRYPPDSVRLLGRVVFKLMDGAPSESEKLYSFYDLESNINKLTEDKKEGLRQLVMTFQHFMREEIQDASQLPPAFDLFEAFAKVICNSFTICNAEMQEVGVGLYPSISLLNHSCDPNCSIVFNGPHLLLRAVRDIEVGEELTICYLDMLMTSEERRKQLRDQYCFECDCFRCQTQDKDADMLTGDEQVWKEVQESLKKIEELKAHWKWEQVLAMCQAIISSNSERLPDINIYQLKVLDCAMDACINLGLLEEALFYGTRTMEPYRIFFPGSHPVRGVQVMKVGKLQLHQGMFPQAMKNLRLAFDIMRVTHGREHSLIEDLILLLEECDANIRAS

[10] = species on record: Homo sapiens; assay: Binding affinity to human recombinant N-terminal His-tagged SETD8 C311S mutant (234 to 380 residues) expressed in Escherichia coli assessed as covalent adduct formation at 20 to 200 uM incubated for 3 hrs by LC-MSD-TOF analysis; conditions: dose 20-200 µM
[11] = target: N-lysine methyltransferase SMYD2 (Homo sapiens) (UniProt Q9NRG4); assay: Binding affinity to SMYD2 (unknown origin) by mass-spectrometric analysis
[12] = target: T2, N-lysine methyltransferase KMT5A (Homo sapiens); assay: Binding affinity to wild type SETD8 catalytic domain (unknown origin) (234 to 380 residues) expressed in Escherichia coli assessed as covalent adduct formation at 20 to 200 uM incubated for 3 hrs in presence of GSH by LC-MSD-TOF analysis; conditions: dose 20-200 µM
[13] = target: T1, N-lysine methyltransferase KMT5A; assay: Inhibition of recombinant SETD8 catalytic domain (unknown origin) (232 to 393 residues) expressed in Escherichia coli assessed as reduction in incorporation of [3H]-labeled methyl group into biotinylated H4 (1 to 24) peptide measured after 5 hrs using [3H-SAM] by scintillation proximity assay
Outline: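 SETD8 catalytic domain (residues 232–393) was expressed in E. coli and purified. Compound was preincubated with the enzyme for a set time (1 h or 5 h) before a scintillation proximity methylation assay. IC50 was taken from a fitted concentration–response curve.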

[14] = target: T2, N-lysine methyltransferase KMT5A (Homo sapiens); assay: as §1, with “monomer” for “dimer”; conditions: dose 20-200 µM; outline: as §2

N-lysine methyltransferase SMYD2 (Homo sapiens), sequence (Q9NRG4 whole entry, the tested form may be a part): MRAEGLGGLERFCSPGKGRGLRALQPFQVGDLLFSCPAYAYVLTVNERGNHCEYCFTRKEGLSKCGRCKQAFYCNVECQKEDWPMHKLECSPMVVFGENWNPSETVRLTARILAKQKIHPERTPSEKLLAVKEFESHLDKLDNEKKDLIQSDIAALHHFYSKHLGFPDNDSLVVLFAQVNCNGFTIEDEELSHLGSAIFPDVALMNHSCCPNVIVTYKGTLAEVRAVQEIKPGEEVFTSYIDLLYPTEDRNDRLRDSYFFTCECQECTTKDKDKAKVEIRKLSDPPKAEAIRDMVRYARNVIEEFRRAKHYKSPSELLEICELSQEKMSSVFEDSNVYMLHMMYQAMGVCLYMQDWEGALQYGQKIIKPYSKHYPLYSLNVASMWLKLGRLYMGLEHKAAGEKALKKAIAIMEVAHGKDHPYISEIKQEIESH
Histone-lysine N-methyltransferase EZH2 (Homo sapiens), sequence (Q15910 whole entry, looked up): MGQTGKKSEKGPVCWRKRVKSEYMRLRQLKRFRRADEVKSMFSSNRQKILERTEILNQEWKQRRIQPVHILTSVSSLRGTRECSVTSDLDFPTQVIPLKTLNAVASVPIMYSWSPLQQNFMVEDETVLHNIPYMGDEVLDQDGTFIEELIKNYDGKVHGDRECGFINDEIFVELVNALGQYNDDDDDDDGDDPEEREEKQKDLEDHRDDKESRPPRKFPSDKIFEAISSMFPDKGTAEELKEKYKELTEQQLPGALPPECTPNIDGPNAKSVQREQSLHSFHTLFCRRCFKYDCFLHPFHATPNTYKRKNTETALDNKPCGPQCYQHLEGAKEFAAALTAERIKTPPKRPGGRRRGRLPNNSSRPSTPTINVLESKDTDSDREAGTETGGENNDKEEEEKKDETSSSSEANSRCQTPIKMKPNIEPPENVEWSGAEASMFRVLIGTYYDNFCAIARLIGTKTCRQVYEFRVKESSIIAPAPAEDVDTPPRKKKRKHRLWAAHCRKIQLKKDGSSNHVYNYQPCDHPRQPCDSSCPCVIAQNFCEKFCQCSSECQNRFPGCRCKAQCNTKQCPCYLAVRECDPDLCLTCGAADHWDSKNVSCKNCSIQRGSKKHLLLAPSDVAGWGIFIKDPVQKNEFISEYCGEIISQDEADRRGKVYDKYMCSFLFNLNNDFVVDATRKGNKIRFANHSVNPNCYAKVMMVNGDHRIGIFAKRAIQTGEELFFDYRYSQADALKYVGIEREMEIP

IC50 [1] [µM] | Activity [2] | inhibition [3] | efflux ratio [4] | Activity [5] [%] | Papp [6] [×10⁻⁶ cm/s] | Activity [7] | Activity [8] | Activity [9] | Activity [10] | Activity [11] | Activity [12] | IC50 [13] [µM] | Activity [14] [%] | SMILES
> 200 | inactive |  |  |  |  |  |  |  |  |  |  |  |  | C=CC(=O)NCCCN(C)c1nc(N2CCCC2)nc2cc(OC)c(OC)cc12
6.9 | Active | inactive | 137 | 10 | 0.44 | Active | inactive | inactive | inactive | inactive | Active | 0.804 | 10 | C=CC(=O)NCCCNc1nc(N2CCCC2)nc2cc(OC)c(OC)cc12
